Among all 330,000 compounds or so, about 1,100 (0.33%) were called active. This is one part of a sample in which actives are shown more often than they occur. Unmarked numbers belong to inactive results.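 The calls were made as follows: active = at 10 µM dose, activation of 40% or more, normalized to positive control; inactive = the rest.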

The assay is described as follows: PERK-eIF2a-CHOP pathway stimulators – cell-based, CHO-CHOP luciferase reporter, luminescence, uHTS, primary screen (AID 449763).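 Also: 100% = tunicamycin at 10 µg/mL and 0% = DMSO alone.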 As to conditions: UPR activation, at 10 µM, active compounds read high, percent of tunicamycin response over DMSO baseline. Summed up: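 System: CHO-CHOP luciferase reporter cell line; amount: 500 cells/well; buffer or medium: F12 medium containing 10% fetal bovine serum; incubation: 6 h compound exposure at 37 °C after overnight seeding; measured by: luciferase luminescence after 10 min with Steady-Glo reagent; evaluation: % reporter activation, DMSO baseline versus tunicamycin full activation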
Regarding `N#Cc1ccc(Oc2cc(C(F)(F)F)nc(-c3ccccn3)n2)cc1`, the activation was -0.253%. For `CCOC(=O)CCNC(=O)N1CCCC(C(=O)c2ccccc2SC)C1` (stereo not given) the value was 1.02%; for `N#Cc1ccsc1NC(=O)CN1CCN(S(=O)(=O)c2cc(Cl)ccc2Cl)CC1`, -1.62%; for `O=C1CC(c2cccc(Cl)c2)CC(O)=C1C=Nc1ccccc1` (stereo not given), 50% (active). In the case of `Cc1cccc(OCc2nnc(SCc3nc4cc(C(F)(F)F)ccc4c(=O)[nH]3)o2)c1`, the activation was 1.49%. For `COc1ccccc1/C=N/N1CCN(Cc2ccccc2Cl)CC1` the value was -0.532%; for `O=C(NCc1ccco1)c1sc2cccc(F)c2c1Cl`, 2.12%. The value for `COc1ccccc1/C=N\Nc1cc(C)nc(-n2nc(C)cc2C)n1` was 80.6% (active); that for `Cc1[nH]n(-c2ccccc2)c(=O)c1CCOC(=O)c1ccc(C(F)(F)F)cc1` was -0.83%. Take `Cc1ccc(Cc2cnc(NC(=O)/C(C#N)=C/c3ccc(-c4cccc([N+](=O)[O-])c4)o3)s2)cc1`: the activation is 73.3% (active). For `Cc1cccc(C(=O)N2CCCC(Nc3ccc(C(C)C)cc3)C2)n1` (stereo not given) the value was 0.069%; for `COc1ccc(-n2cc(CNC3CCOCC3)c(-c3cccc(F)c3)n2)cc1`, 0.961%. In the case of `Cc1ccc(NC(=S)NCCc2ccc(Cl)cc2)c(C)c1`, the activation is 1.96%. For `C=CCOc1ccc(/C=C2/C(=O)ON=C2C)cc1OCC` the value was 0.964%; for `O=C(O)c1cccc(NC(=O)c2cc(-c3cccc(Cl)c3)nc3ccccc23)c1`, 2.21%; for `CCCCOc1ccc(N(CC(=O)NCC2CCCO2)C(=O)CCC(=O)Nc2cc(C)ccn2)cc1` (stereo not given), -1.23%. `COc1ccc(C(=O)NCC(=O)N/N=C/c2ccc([N+](=O)[O-])o2)cc1OC`: the activation was 113% (active). Regarding `CC(=O)Nc1ccc(S(=O)(=O)Nc2ccc(N3CCCCC3)cc2)cc1`, the activation was 4.38%. For `O=C(N/N=C/c1cc2c(cc1Br)OCO2)C1COc2ccccc2O1` (stereo not given) the value was 8.62%; for `CC1(C)CC(=O)C=C(NC2CC(C)(C)NC(C)(C)C2)C1`, 0.506%. As to `O=C(Nc1c2c(nn1-c1ccccc1)CS(=O)(=O)C2)C1CCCC1`, the activation was -0.808%. For `Fc1ccccc1/C=C1\CCCC2=C1Nc1ncnn1C2c1ccccc1F` (stereo not given) the value was 90.9% (active); for `CC(CCn1cccn1)NC(=O)CCc1nnc(CCc2ccccc2)o1` (stereo not given), -1.47%; for `CNc1nc(Nc2ccc(C)c(Cl)c2)nc(N)c1[N+](=O)[O-]`, 5.39%.

`Cc1ccsc1C(=O)OCC(=O)c1cc(C)n(CC2CCCO2)c1C` (stereo not given): the activation was -8.43%.

The values are drawn from PubChem BioAssay AID449763 (Sanford-Burnham Center for Chemical Genomics, 2010).
